Measured values taken from ChEMBL document CHEMBL4257465, “Strigolactones: a plant phytohormone as novel anti-inflammatory agents” (Medchemcomm, 2018).
One block for each compound: values may come before it.

How the values were obtained:
[1] = test system: RAW264.7; experiment: Antiinflammatory activity in mouse RAW264.7 cells assessed as inhibition of LPS-induced NO production pretreated for 2 hrs followed by LPS stimulation measured after 24 hrs by Griess assay; assay type: functional, cell-based
Procedure, shortened: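 RAW264.7 murine macrophages (DMEM, 10% serum, 37 °C, 5% CO2) seeded at 5 × 10^4 cells/well and cultured 18 h. Compounds tested at 1–100 μM (DMSO 0.1% v/v), with LPS (E. coli 0127:B8) at 100 ng mL−1. Supernatant nitrite read with Griess reagent (10 min, room temperature, OD540).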

[2] = test system: RAW264.7; experiment: Antiinflammatory activity in LPS-induced mouse RAW264.7 cells assessed as TNFalpha levels at 5 uM pretreated for 2 hrs followed by LPS stimulation and measured after 12 hrs by ELISA (reference value: 5313.7 +/- 420.9 pg/ml); assay type: functional
Procedure, shortened: (§1)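 RAW264.7 murine macrophages (DMEM, 10% serum, 37 °C, 5% CO2) seeded at 5 × 10^5 cells per well, pretreated 2 h with compound at 10, 5, 2.5 or 1.25 μM (DMSO 0.1% v/v), then LPS (E. coli 0127:B8) 100 ng mL−1 added. Supernatant TNF-α or IL-6 read by mouse ELISA kit after 6, 12 and 24 h. Mean ± SD, n = 3, three independent experiments.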

[3] = test system: RAW264.7; experiment: Antiinflammatory activity in LPS-induced mouse RAW264.7 cells assessed as TNFalpha levels at 1.25 uM pretreated for 2 hrs followed by LPS stimulation and measured after 6 hrs by ELISA (reference value: 4377.1 +/- 318.6 pg/ml); assay type: functional; procedure, shortened: as §1
[4] = test system: RAW264.7; experiment: Antiinflammatory activity in LPS-induced mouse RAW264.7 cells assessed as TNFalpha levels at 2.5 uM pretreated for 2 hrs followed by LPS stimulation and measured after 6 hrs by ELISA (reference value: 4377.1 +/- 318.6 pg/ml); assay type: functional; procedure, shortened: as §1
[5] = test system: RAW264.7; experiment: Antiinflammatory activity in LPS-induced mouse RAW264.7 cells assessed as TNFalpha levels at 5 uM pretreated for 2 hrs followed by LPS stimulation and measured after 6 hrs by ELISA (reference value: 4377.1 +/- 318.6 pg/ml); assay type: functional; procedure, shortened: as §1
[6] = test system: RAW264.7; experiment: Antiinflammatory activity in LPS-induced mouse RAW264.7 cells assessed as TNFalpha levels at 10 uM pretreated for 2 hrs followed by LPS stimulation and measured after 6 hrs by ELISA (reference value: 4377.1 +/- 318.6 pg/ml); assay type: functional; procedure, shortened: as §1
[7] = test system: RAW264.7; experiment: Antiinflammatory activity in LPS-induced mouse RAW264.7 cells assessed as TNFalpha levels at 10 uM pretreated for 2 hrs followed by LPS stimulation and measured after 12 hrs by ELISA (reference value: 5313.7 +/- 420.9 pg/ml); assay type: functional; procedure, shortened: as §1
[8] = Cytotoxicity against mouse RAW264.7 cells assessed as cell viability at 10 uM after 48 hrs by MTT assay (reference value: 100%); assay type: cell-based; settings: read-out: Activity
Procedure, shortened: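 RAW264.7 cells seeded at 4 × 10^3 per well, cultured overnight, exposed to compound (DMSO 0.1% v/v) for 48 h. MTT 0.5 mg mL−1 added for 4 h at 37 °C, formazan dissolved in DMSO, OD570 read. Viability relative to medium-only cells set as 100%. Mean ± SD (n = 5), three independent experiments.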

[9] = test system: RAW264.7; experiment: Antiinflammatory activity in LPS-induced mouse RAW264.7 cells assessed as TNFalpha levels at 10 uM pretreated for 2 hrs followed by LPS stimulation and measured after 24 hrs by ELISA (reference value: 9653.7 +/- 377.3 pg/ml); assay type: functional; procedure, shortened: as §1
[10] = test system: RAW264.7; experiment: Antiinflammatory activity in LPS-induced mouse RAW264.7 cells assessed as TNFalpha levels at 5 uM pretreated for 2 hrs followed by LPS stimulation and measured after 24 hrs by ELISA (reference value: 9653.7 +/- 377.3 pg/ml); assay type: functional; procedure, shortened: as §1
[11] = test system: RAW264.7; experiment: Antiinflammatory activity in LPS-induced mouse RAW264.7 cells assessed as TNFalpha levels at 2.5 uM pretreated for 2 hrs followed by LPS stimulation and measured after 24 hrs by ELISA (reference value: 9653.7 +/- 377.3 pg/ml); assay type: functional; procedure, shortened: as §1
[12] = test system: RAW264.7; experiment: Antiinflammatory activity in LPS-induced mouse RAW264.7 cells assessed as TNFalpha levels at 1.25 uM pretreated for 2 hrs followed by LPS stimulation and measured after 24 hrs by ELISA (reference value: 9653.7 +/- 377.3 pg/ml); assay type: functional; procedure, shortened: as §1
[13] = test system: RAW264.7; experiment: Antiinflammatory activity in LPS-induced mouse RAW264.7 cells assessed as IL-6 levels at 10 uM pretreated for 2 hrs followed by LPS stimulation and measured after 12 hrs by ELISA (reference value: 1394 +/- 62.6 pg/ml); assay type: functional; procedure, shortened: as §1
[14] = test system: RAW264.7; experiment: Antiinflammatory activity in LPS-induced mouse RAW264.7 cells assessed as IL-6 levels at 1.25 uM pretreated for 2 hrs followed by LPS stimulation and measured after 6 hrs by ELISA (reference value: 472.3 +/- 25.8 pg/ml); assay type: functional; procedure, shortened: as §1
[15] = test system: RAW264.7; experiment: Antiinflammatory activity in LPS-induced mouse RAW264.7 cells assessed as IL-6 levels at 2.5 uM pretreated for 2 hrs followed by LPS stimulation and measured after 6 hrs by ELISA (reference value: 472.3 +/- 25.8 pg/ml); assay type: functional; procedure, shortened: as §1
[16] = test system: RAW264.7; experiment: Antiinflammatory activity in LPS-induced mouse RAW264.7 cells assessed as IL-6 levels at 5 uM pretreated for 2 hrs followed by LPS stimulation and measured after 6 hrs by ELISA (reference value: 472.3 +/- 25.8 pg/ml); assay type: functional; procedure, shortened: as §1
[17] = test system: RAW264.7; experiment: Antiinflammatory activity in LPS-induced mouse RAW264.7 cells assessed as IL-6 levels at 10 uM pretreated for 2 hrs followed by LPS stimulation and measured after 6 hrs by ELISA (reference value: 472.3 +/- 25.8 pg/ml); assay type: functional; procedure, shortened: as §1
[18] = test system: RAW264.7; experiment: Antiinflammatory activity in LPS-induced mouse RAW264.7 cells assessed as IL-6 levels at 5 uM pretreated for 2 hrs followed by LPS stimulation and measured after 12 hrs by ELISA (reference value: 1394 +/- 62.6 pg/ml); assay type: functional; procedure, shortened: as §1
[19] = test system: RAW264.7; experiment: Antiinflammatory activity in LPS-induced mouse RAW264.7 cells assessed as IL-6 levels at 2.5 uM pretreated for 2 hrs followed by LPS stimulation and measured after 12 hrs by ELISA (reference value: 1394 +/- 62.6 pg/ml); assay type: functional; procedure, shortened: as §1
[20] = test system: RAW264.7; experiment: Antiinflammatory activity in LPS-induced mouse RAW264.7 cells assessed as IL-6 levels at 1.25 uM pretreated for 2 hrs followed by LPS stimulation and measured after 12 hrs by ELISA (reference value: 1394 +/- 62.6 pg/ml); assay type: functional; procedure, shortened: as §1
[21] = test system: RAW264.7; experiment: Antiinflammatory activity in LPS-induced mouse RAW264.7 cells assessed as IL-6 levels at 10 uM pretreated for 2 hrs followed by LPS stimulation and measured after 24 hrs by ELISA (reference value: 1966.6 +/- 102.3 pg/ml); assay type: functional; procedure, shortened: as §1
[22] = test system: RAW264.7; experiment: Antiinflammatory activity in LPS-induced mouse RAW264.7 cells assessed as IL-6 levels at 5 uM pretreated for 2 hrs followed by LPS stimulation and measured after 24 hrs by ELISA (reference value: 1966.6 +/- 102.3 pg/ml); assay type: functional; procedure, shortened: as §1
[23] = test system: RAW264.7; experiment: Antiinflammatory activity in LPS-induced mouse RAW264.7 cells assessed as IL-6 levels at 2.5 uM pretreated for 2 hrs followed by LPS stimulation and measured after 24 hrs by ELISA (reference value: 1966.6 +/- 102.3 pg/ml); assay type: functional; procedure, shortened: as §1
[24] = test system: RAW264.7; experiment: Antiinflammatory activity in LPS-induced mouse RAW264.7 cells assessed as IL-6 levels at 1.25 uM pretreated for 2 hrs followed by LPS stimulation and measured after 24 hrs by ELISA (reference value: 1966.6 +/- 102.3 pg/ml); assay type: functional; procedure, shortened: as §1

Structure (SMILES): CC1=C[C@@H](O/C=C2/C(=O)O[C@@H]3c4ccccc4C[C@H]23)OC1=O
IC50 [1]: 6.62 µM

IC50 [1]: 35.4 µM
Structure (SMILES): CC1C[C@@H](O/C=C2/C(=O)O[C@H]3c4ccccc4C[C@@H]23)OC1=O (some centres undefined)

IC50 [1]: 60.5 µM
Structure (SMILES): CC1C[C@H](O/C=C2/C(=O)O[C@H]3c4ccccc4C[C@@H]23)OC1=O (some centres undefined)

IC50 [1]: 42.1 µM
Structure (SMILES): CC1C[C@H](O/C=C2/C(=O)OC3c4ccccc4CC23)OC1=O (some centres undefined)

Structure (SMILES): C[C@@H]1C[C@H]2[C@@H]3CCC4=CC(=O)C=C[C@]4(C)[C@@]3(F)[C@@H](O)C[C@]2(C)[C@@]1(O)C(=O)CO [DEXAMETHASONE]
Activity [2]: 4063.6 pg/mL | Activity [3]: 4056.3 pg/mL | Activity [4]: 3671.8 pg/mL | Activity [5]: 3219.4 pg/mL | Activity [6]: 2655 pg/mL | Activity [7]: 3393.5 pg/mL | viability at 48 h, 10 µM [8]: 100% | IC50 [1]: 2.66 µM | Activity [9]: 6458.3 pg/mL | Activity [10]: 7533.7 pg/mL | Activity [11]: 8187.9 pg/mL | Activity [12]: 8748.1 pg/mL | Activity [13]: 791 pg/mL | Activity [14]: 422.7 pg/mL | Activity [15]: 393.4 pg/mL | Activity [16]: 332.8 pg/mL | Activity [17]: 269.5 pg/mL | Activity [18]: 927.7 pg/mL | Activity [19]: 1120.3 pg/mL | Activity [20]: 1240.5 pg/mL | Activity [21]: 924.1 pg/mL | Activity [22]: 1336.5 pg/mL | Activity [23]: 1594.9 pg/mL | Activity [24]: 1770.4 pg/mL

IC50 [1]: 44.5 µM
Structure (SMILES): CC1C[C@@H](O/C=C2/C(=O)OC3c4ccccc4CC23)OC1=O (some centres undefined)

Structure (SMILES): CC1=C[C@@H](O/C=C2/C(=O)OC3c4ccccc4CC23)OC1=O (some centres undefined)
IC50 [1]: 4.32 µM

Structure (SMILES): CC1=C[C@H](O/C=C2/C(=O)OC3c4ccccc4CC23)OC1=O (some centres undefined)
IC50 [1]: 4.06 µM

IC50 [1]: 32.3 µM
Structure (SMILES): CC1C[C@H](O/C=C2/C(=O)O[C@@H]3c4ccccc4C[C@H]23)OC1=O (some centres undefined)

IC50 [1]: 64.6 µM
Structure (SMILES): CC1C[C@@H](O/C=C2/C(=O)O[C@@H]3c4ccccc4C[C@H]23)OC1=O (some centres undefined)

Structure (SMILES): CC1=C[C@H](O/C=C2/C(=O)O[C@H]3c4ccccc4C[C@@H]23)OC1=O
IC50 [1]: 6.34 µM
